In the library only some 1.3% were active in any assay of this set; here they are far more common.
aDG glyco act: activators of alpha-DG glycosylation, primary screen, uHTS, Pro5-aDG cells, AlphaScreen; alpha-DG glycosylation AlphaScreen (IIH6); 0% Pro5, 100% B10-LARGE cell signal; activation, % at 10 µM; 360,000 compounds, 0.22% hits;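 active means activation of at least 8% versus controls, or a plate z-score of at least 8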;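 further: Pro5 are CHO cells carrying HIG-tagged alpha-DG that lacks glycosylation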
HNF4A DNA FP: change in binding of human HNF4A to DNA, primary screen, biochemical, fluorescence polarization, FITC-DNA. activity change, % at 10 µM. Hepatocyte nuclear factor 4-alpha (Homo sapiens), P41235. AID 1224865, 2016. 360,000 compounds, 0.3% hits. 1 h; in the data active means activity change above about 30%, passing the limit was not always enough
Target sequence (P41235 whole entry, looked up): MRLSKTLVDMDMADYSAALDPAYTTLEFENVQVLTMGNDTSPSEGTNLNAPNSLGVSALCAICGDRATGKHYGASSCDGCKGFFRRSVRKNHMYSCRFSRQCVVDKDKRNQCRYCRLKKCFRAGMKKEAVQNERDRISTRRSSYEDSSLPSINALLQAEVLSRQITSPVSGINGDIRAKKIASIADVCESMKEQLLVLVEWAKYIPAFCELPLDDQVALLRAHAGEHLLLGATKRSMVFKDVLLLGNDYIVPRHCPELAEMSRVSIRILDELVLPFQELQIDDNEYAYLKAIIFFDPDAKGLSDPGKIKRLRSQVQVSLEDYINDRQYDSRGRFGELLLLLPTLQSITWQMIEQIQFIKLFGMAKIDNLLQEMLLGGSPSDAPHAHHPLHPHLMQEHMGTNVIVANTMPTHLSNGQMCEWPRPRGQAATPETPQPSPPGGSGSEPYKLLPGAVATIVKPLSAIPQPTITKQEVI
CSN deneddyl inh: inhibitors of CSN-mediated cullin deneddylation, primary screen, biochemical, fluorescence polarization, uHTS; COP9 signalosome complex subunit 5 (Homo sapiens), Q92905; Purified CSN, SCF-Nedd8-OG deneddylation; inhibition, % at 12.5 µM; 360,000 compounds, 0.38% hits;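 active means pattern-corrected inhibition above about 35%, with an unprinted fluorescence ratio check between 0.5 and 1.5, limit read from the data, passing the limit was not always enough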
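assay system = purified human Csn5 enzyme expressed in HEK293T cells | amount = 0.24 nM enzyme | buffer or medium = Tris/NaCl/DTT buffer, pH 7.5 | reagent = 10 nM SCFSkp2-Nedd8OG | compound = one concentration, 12.5 µM, 0.25% DMSO | times = 90 min reaction at room temperature | signal = FP | read-out basis = % inhibition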
Rpn11 block: Rpn11 (PSMD14) deubiquitinase inhibitors, primary screen, biochemical, fluorescence polarization, uHTS; 26S proteasome non-ATPase regulatory subunit 14 (Homo sapiens), O00487; 360,000 compounds, 0.59% hits; human 26S proteasome, Ub4-pepOG fluorescence polarization; 20S core pre-blocked with epoxomicin; inhibition, % at 20 µM; AID 588493, 2011;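 active means inhibition at 20 µM, scaled to each plate's controls, above about 33%, limit read from the data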
Xi reactivation: activators of inactive X chromosome reactivation, primary screen, imaging, XiGFP fibroblasts, GFP high-content imaging, set 2; XiGFP mouse fibroblasts, % GFP-positive cells imaging, 3 d; cells co-treated with 5-aza-dC sensitizer; scaled so ellipticine positive control = 100%; activation, % at 7.58 µM; 360,000 compounds, 0.055% hits;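 active means mean normalized replicate activation at least 10% and every replicate at or above 10%; inconclusive means only one of the two criteria met; inactive means mean below 10% and not all replicates reach 10%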
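System: SV40-immortalized XiGFP fibroblast cells, line 68-5-11 / Incubation: 3-day compound exposure, then 15 min fixation at room temperature / Compound: single concentration per compound, delivered by pin transfer / Buffer or medium: DMEM plus 5-aza-dC sensitizer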
TPT1 inh: Candida albicans TPT1 enzyme inhibitors, primary screen, biochemical, fluorescence polarization | AID 1962, 2009 | 300,000 compounds, 0.81% hits | tRNA 2'-phosphotransferase TPT1 (Candida albicans SC5314) | inhibition, % at 5 µM | recombinant caTPT1, FP RNA substrate dephosphorylation;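 active means inhibition above the mean of all tested compounds plus 3 SD, set per screening campaign, cut at about 24% in these data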
Rpn11 confirm: Rpn11 (PSMD14) deubiquitinase inhibitors, confirmation, biochemical, fluorescence polarization, single concentration; AID 602318, 2012; 1,900 compounds, 29% hits; purified human 26S proteasome, Ub4-pepOG fluorescence polarization; proteasome pretreated with epoxomicin; shares compounds with Rpn11 block; inhibition, % at 20 µM
MMP-2 inh: MMP-2 enzyme inhibition, confirmation, counter-screen for RPN11 inhibitor project, biochemical, fluorescence, single concentration; shares compounds with Rpn11 block; recombinant MMP-2, FRET peptide cleavage fluorescence; inhibition, % at 20 µM; 1,900 compounds, 4% hits;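 further: human MMP-2 activated beforehand with APMA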
Thrombin inh: bovine thrombin protease inhibition, confirmation, counter-screen for Rpn11 inhibitor project, biochemical, fluorescence polarization, single concentration. bovine thrombin cleavage of Ub4-pepOG. inhibition, % at 20 µM. shares compounds with Rpn11 block. 1,900 compounds, 13% hits;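 active means mean inhibition at least 40% at 20 µM, or signal 3 deviations below plate average, so some actives read negative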
A number is an active result; i = inactive; ? = inconclusive; nt = not tested or not shown; + = active, no number. Unless noted, no stated cut-off is given here; in the data, active means inhibition above about 40%; inactive means the rest.

SMILES	aDG glyco act	HNF4A DNA FP	CSN deneddyl inh	Rpn11 block	Xi reactivation	TPT1 inh	Rpn11 confirm	MMP-2 inh	Thrombin inh
O=C(Nc1cccnc1)c1cccc(-c2cc3ccccc3oc2=O)c1	i	i	i	133.8	i	i	115.2	i	i
COc1ccc2c3c([nH]c2c1)[C@@H](CO)N(S(C)(=O)=O)CC31CN(C(=O)c2ccncc2)C1	nt	nt	nt	nt	i	nt	nt	nt	nt
CN(C)C(=O)CCSc1nnc(-c2ccco2)o1	i	i	i	31.9	i	i	i	i	i
O=C(/C=C/c1ccccc1Cl)Nc1ccc2c(c1)C(=O)NC2=O	i	i	i	54.0	i	i	57.4	i	i
CCN1C(=O)c2cccc3c(NC(=O)c4ccc(S(=O)(=O)N5CCOCC5)cc4)ccc1c23	i	i	i	75	nt	i	i	i	i
COc1ccc(-c2ccc(C#N)c(SCC(=O)Nc3sc4c(c3C#N)CCC4)n2)cc1OC	i	47.4	i	83.1	nt	i	i	i	i
CCOC(=O)C1=C(C)Nc2nnnn2C1c1cccc(OC)c1OC (stereo unspecified)	i	i	i	+	nt	i	i	i	i
Cc1ccc(S(=O)(=O)N(C)CC(=O)O/N=C(\N)c2cccc([N+](=O)[O-])c2)cc1	i	i	i	195.7	nt	i	i	i	i
CSC1=N/C(=C\c2ccccc2F)C(=O)S1	i	i	i	i	nt	i	nt	nt	nt
Fc1ccccc1NC(=S)NN(Cc1ccccc1)c1ccccc1	i	37.6	i	111.3	nt	i	i	45.9	i
NC1=NC(=O)C(=Cc2ccccc2)S1	i	i	i	i	i	nt	nt	nt	nt
Cc1nnc(N/N=C\c2ccc(-c3ccccc3[N+](=O)[O-])o2)n1N	i	i	i	65	i	i	i	i	i
CCOc1cc(/C=C2/N=C(C)C(C(=O)OC)=C2O)ccc1O	i	i	i	51	i	i	i	i	i
CCOC(=O)C1CCCN(C2=NC(=O)/C(=C/c3ccc(O)c(OCC)c3)S2)C1 (stereo unspecified)	i	i	i	77	i	i	i	i	i
C[C@@H]1CN([C@H](C)CO)C(=O)c2cc(C#Cc3ccccn3)cnc2O[C@@H]1CN(C)C(=O)c1ccccn1	nt	nt	nt	nt	i	nt	nt	nt	nt
O=C(C[C@@H]1CC[C@H](NC(=O)Nc2ccc3c(c2)OCO3)[C@@H](CO)O1)NCc1ccccc1	nt	nt	nt	nt	i	nt	nt	nt	nt
CCOc1ccc2nc(N3CCCCCC3)sc2c1	i	i	i	i	nt	i	nt	nt	nt
CCOC(=O)C1=C(C)N=c2s/c(=C/c3cccc(OCC(=O)O)c3)c(=O)n2C1c1ccc(F)cc1 (stereo unspecified)	nt	nt	nt	nt	i	i	nt	nt	nt
COC(=O)CN1C(=O)N/C(=C/c2cc3c(cc2OC)OCO3)C1=O	i	i	i	i	i	i	nt	nt	nt
Cc1ccc2nc(/C(C#N)=C\c3cc(C)n(-c4cccc([N+](=O)[O-])c4)c3C)[nH]c2c1	i	i	i	i	nt	i	nt	nt	nt
Cc1cc(O)c(/C=N/Nc2cccc(Cl)c2)c(=O)o1	i	i	i	i	nt	i	nt	nt	nt
N#C/C(=C/c1ccc(N2CCCCC2)cc1)c1cccc(F)c1	i	i	i	i	i	i	nt	nt	nt
COc1cc(CN2c3ccccc3C(=O)CS2(=O)=O)cc(OC)c1	i	i	i	58	i	nt	82	i	i
Cc1noc(C)c1NC(=O)N(C)C[C@H]1Oc2ccc(NC(=O)NC3CCCCC3)cc2C(=O)N([C@@H](C)CO)C[C@@H]1C	nt	nt	nt	nt	i	nt	nt	nt	nt
COc1ccc(-n2c(SCC(=O)NCC3CCCO3)nc3ccccc3c2=O)cc1Cl (stereo unspecified)	i	i	i	47.2	i	nt	i	i	i
SMILES	aDG glyco act	HNF4A DNA FP	CSN deneddyl inh	Rpn11 block	Xi reactivation	TPT1 inh	Rpn11 confirm	MMP-2 inh	Thrombin inh
COCC(=O)N1CCC(Oc2ccc(C(=O)NCc3cnc(C)cn3)cc2)CC1	i	i	i	i	i	i	nt	nt	nt
CCOc1cc(/C=N/NC(=O)C(N)=O)cc(Br)c1O	i	i	i	i	i	i	nt	nt	nt
O=C(N/N=C\c1ccc(OC(=O)c2cccs2)cc1)c1ccc(Cl)cc1	i	i	i	76	i	i	i	i	i
[O-][n+]1cccc2c(Br)cc(Br)c(O)c21	i	i	i	53	i	i	i	i	i
C[C@@H]1CCCCO[C@H](CN(C)C(=O)Nc2ccc(C(F)(F)F)cc2)[C@H](C)CN([C@@H](C)CO)C(=O)c2cc(NS(C)(=O)=O)ccc2O1	nt	nt	nt	nt	i	nt	nt	nt	nt
COc1ccc2c(Cl)c(C(=O)N/N=C/c3c(C)[nH]c4ccccc34)sc2c1	i	i	i	71.9	i	i	99.0	i	52.9
O=C(CSc1nnc(-c2ccco2)o1)c1ccc([N+](=O)[O-])cc1	i	i	i	36.2	i	i	i	i	i
C(#Cc1ccccc1)C[N+]1(CC#Cc2ccccc2)CCCC1	i	i	i	i	i	i	nt	nt	nt
COc1cc(C(=O)NCC(=O)NCCN2C(=O)S/C(=C\c3ccccc3Cl)C2=O)cc(OC)c1OC	i	i	i	i	i	i	nt	nt	nt
N#C/C(=C/c1ccc(Sc2nc3ccccc3[nH]2)o1)c1ccccc1F	i	i	i	i	nt	i	nt	nt	nt
O=C(N/N=C/c1ccc(Cl)c([N+](=O)[O-])c1)c1ccc2c(c1)OCCO2	i	i	i	127	i	nt	i	54	i
N#CC1=C(N)Oc2cc(O)ccc2C1c1ccccc1 (stereo unspecified)	i	i	i	i	nt	i	nt	nt	nt
CCOc1cc(/C=C2\SC(=O)N=C2N)ccc1O	i	i	i	51	i	i	i	i	i
